The source made the active and inactive calls. No cut-off for these calls is given here.
Assays:
[1] = target: Hypoxia inducible factors; HIF-1-alpha, HIF-2-alpha (Homo sapiens, UniProt Q16665+Q99814); test: Inhibition of HIF1 signaling in human U251 cells expressing VEGF by VEGF promoter-driven PLAP reporter gene assay; assay type: cell-based; conditions: u-251
Summary of the method: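 U251/VEGF-PLAP reporter cells seeded at 4.0 × 10⁴ cells/well and incubated overnight before compounds were added. Compounds were dissolved in DMSO and diluted in culture medium, final DMSO ≤0.2% (v/v). Cells grown in DMEM with 10% FBS at 37 °C, 5% CO₂, under 21% O₂ (normoxia) or 2% O₂ (hypoxia).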

U-251 [2] = test: Suppression of hypoxia-induced HIF1alpha protein expression in human U251 cells at 0.0001 to 1 uM incubated for 6 hrs in presence of 25 uM proteasome inhibitor MG132 by ELISA method; assay type: functional, cell-based
Summary of the method: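 Untransfected U251 cells (4 × 10⁴/well) were incubated with graded compound concentrations for 6 h under 21% O₂, 2% O₂, or 2% O₂ with 25 µM MG132. Lysates were diluted fivefold in PBS/1% BSA and HIF-1α measured by ELISA. Mean of two wells.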

Mus musculus [3] = test: Suppression of HIF1alpha protein expression in BALB/cA mouse xenografted with human U251 cells at 50 to 100 mg/kg, po after 24 hrs by ELISA; assay type: functional, organism-based; conditions: U-251
Summary of the method: (§1)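 Female BALB/cA nu/nu mice bearing subcutaneous untransfected U251 tumors (~300 mm³) got a single oral dose at 10 mL/kg in DMSO/Tween-80 (35:65) diluted 5-fold with saline. Tumors harvested 24 h later, frozen in liquid nitrogen and fragmented, then lysed in Tris pH 7.5/NaCl/Triton X-100 buffer and centrifuged. HIF-1α measured by ELISA, normalized to BCA total protein, expressed as % of vehicle control. Mean of three animals.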

Mus musculus [4] = test: Suppression of HIF1alpha mRNA expression in BALB/cA mouse xenografted with human U251 cells at 50 to 100 mg/kg, po after 24 hrs; assay type: functional, organism-based; conditions: U-251
U-251 [5] = test: Suppression of hypoxia-induced HIF1alpha protein expression in human U251 cells at 0.0001 to 1 uM incubated for 6 hrs by ELISA method; assay type: functional, cell-based
Summary of the method: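 Untransfected U251 cells at 4 × 10⁴ cells/well were exposed to compound for 6 h under hypoxia (2% O₂), with normoxia (21% O₂) as comparison. Cells were lysed in Tris/NaCl/Triton buffer, lysate diluted fivefold in PBS with 1% BSA, and HIF-1α quantified by ELISA. Mean of two wells.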

U-251 [6] = test: Suppression of deferoxamine-induced HIF1alpha protein expression in human U251 cells at 0.0001 to 1 uM incubated for 6 hrs by ELISA method; assay type: functional, cell-based
Summary of the method: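 Untransfected U251 cells at 4 × 10⁴ cells/well were treated for 6 h with a range of compound concentrations. Conditions were 21% O₂, 2% O₂, or 21% O₂ plus 100 µM deferoxamine. Cells were lysed, lysate diluted fivefold in PBS/1% BSA, and HIF-1α measured by total HIF-1α ELISA. Mean of two wells.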

U-251 [7] = test: Suppression of HIF1alpha mRNA expression in human U251 cells; assay type: functional, cell-based
U-251 [8] = test: Antitumor activity against human U251 cells xenografted in BALB/cA mouse assessed as delay in tumor growth at 12.5 to 100 mg/kg, po dosed daily for 11 days; assay type: functional, organism-based
Summary of the method: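 Untransfected U251 cells injected subcutaneously into flank or hind leg of female BALB/cA nu/nu mice and grown to about 300 mm³. Mice stratified into groups of 5 with similar mean tumor volume. Dosed orally at 10 mL/kg once daily for 11 days. Vehicle was DMSO/Tween-80 (35:65) diluted 5-fold with saline just before dosing. Tumor volume (length × diameter²/2) measured twice weekly and expressed relative to pretreatment size.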

Mus musculus [9] = test: Toxicity in BALB/cA mouse xenografted with human U251 cells assessed as reduction in body weight at 12.5 to 100 mg/kg, po dosed daily for 11 days; assay type: organism-based, U-251; design: dose 12.5-100 mg/kg, route oral; conditions: in vivo, 264 h
Summary of the method: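 Female BALB/cA nu/nu mice carried subcutaneous untransfected U251 tumors of about 300 mm³, 5 per group. Given oral doses at 10 mL/kg once daily for 11 days in DMSO/Tween-80 (35:65) diluted 5-fold in saline. Body weight was followed alongside tumor volume.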

Mus musculus [10] = test: Suppression of HIF1alpha protein expression in BALB/cA mouse xenografted with human U251 cells at 12.5 mg/kg, po after 3 hrs by ELISA; assay type: functional, organism-based; design: dose 12.5 mg/kg; conditions: U-251
Summary of the method: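 Single oral dose given to female nude BALB/cA mice with subcutaneous U251 xenografts. Tumors collected at 3, 12, 16 and 24 h after dosing. HIF-1α in total tumor extracts measured by ELISA and normalized to total protein. Mean ± SD reported.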

Mus musculus [11] = test: Toxicity in BALB/cA mouse xenografted with human U251 cells assessed as mouse survival at 50 mg/kg/day, po; assay type: organism-based, U-251; design: route oral; conditions: in vivo
Summary of the method: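 Survival model: untransfected U251 cells implanted intracranially in athymic mice. Oral dosing once daily for about 50 days. Dose formulated in DMSO/Tween-80 (35:65) and diluted 5-fold with saline immediately before administration.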

Mus musculus [12] = test: Suppression of HIF1alpha protein expression in BALB/cA mouse xenografted with human U251 cells at 6.25 to 12.5 mg/kg, po after 24 hrs by ELISA; assay type: functional, organism-based; conditions: U-251; summary of the method: as §1
Mus musculus [13] = test: Toxicity in BALB/cA mouse xenografted with human U251 cells assessed as reduction in body weight at 12.5 mg/kg, po after 24 hrs; assay type: organism-based, U-251; design: dose 12.5 mg/kg, route oral; scale not given: the % may be the effect or the level left; conditions: in vivo
Summary of the method: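 Nude female BALB/cA mice bearing subcutaneous U251 tumors received one oral dose (10 mL/kg; DMSO/Tween-80 35:65 diluted 5-fold with saline). Body weight was compared with vehicle controls 24 h after dosing.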

IC50 [1] [µM] | Compound | also measured
0.11 | O=C(Nc1ccc(C(F)(F)F)cc1)c1ccc(CC2CCN(Cc3ccncc3)CC2)cc1 | 
0.013 | O=C(Nc1ccc(C(F)(F)F)cc1)c1ccc(CN2CCN(Cc3ccccc3)CC2)cc1 | 
0.23 | O=C(Nc1ccc(C(F)(F)F)cc1)c1ccc(CN2CCOCC2)cn1 | 
0.0026 | C[C@H]1CN(Cc2cccnc2)CCN1Cc1ccc(C(=O)Nc2ccc(C#CC34CC5CC(CC(C5)C3)C4)cc2)cc1 | 
2.2 | O=C(Nc1cccc(I)c1)c1ccc(CN2CCOCC2)cc1 | 
> 0.2 | O=C(Nc1ccc(C#CC2(O)CCCCC2)cc1)c1ccc(CN2CCN(Cc3cccnc3)CC2)cc1 | 
1.6 | O=C(Nc1ccc(C(F)(F)F)cc1)c1ccc(CN2CCOCC2)s1 | 
0.0058 | Nc1ncccc1C(=O)N1CCN(Cc2ccc(C(=O)Nc3ccc(C#CC45CC6CC(CC(C6)C4)C5)cc3)cc2)CC1 | 
2.5 | O=C(Nc1ccc(CN2CCOCC2)cc1)c1ccc(I)cc1 | 
0.0031 | O=C(Nc1ccc(C#CC2CCCCC2)cc1)c1ccc(CN2CCN(Cc3cccnc3)CC2)cc1 | 
0.034 | O=C(Nc1ccc(C#Cc2cccnc2)cc1)c1ccc(CN2CCN(Cc3cccnc3)CC2)cc1 | 
2.2 | CN(C(=O)c1ccc(CN2CCOCC2)cc1)c1ccc(I)cc1.Cl | 
0.013 | C[C@@H]1CN(Cc2cccnc2)CCN1Cc1ccc(C(=O)Nc2ccc(C(F)(F)F)cc2)cc1 | 
0.88 | FC(F)(F)c1ccc(/C=C/c2ccc(CN3CCOCC3)cc2)cc1 | 
0.03 | C[C@@H]1CN(Cc2ccc(C(=O)Nc3ccc(C(F)(F)F)cc3)cc2)CCN1Cc1cccnc1 | 
0.0033 | C[C@H]1CN(Cc2cccnc2)CCN1Cc1ccc(C(=O)Nc2ccc(C(F)(F)F)cc2)cc1 | 
0.0011 | COCc1ccc(CN2CCN(Cc3ccc(C(=O)Nc4ccc(C#CC56CC7CC(CC(C7)C5)C6)cc4)cc3)[C@@H](C)C2)cn1 | 

IC50 [1] [µM] | Compound | also measured
4 | O=C(Nc1ccc(C(F)(F)F)cn1)c1ccc(CN2CCOCC2)cc1 | 
0.56 | O=C(Nc1ccc(I)cc1)c1ccc(CN2CCOCC2)cc1 | 
0.28 | O=C(Nc1ccc(C(F)(F)F)cc1)c1ccc(CN2CCOCC2)cc1 | 
5.4 | O=C(Nc1ccccc1)c1ccc(CN2CCOCC2)cc1 | 
0.014 | O=C(Nc1ccc(C(F)(F)F)cc1)c1ccc(CN2CCN(Cc3cccnc3)CC2)cc1 | 
0.0079 | O=C(Nc1ccc(C#Cc2ccccc2)cc1)c1ccc(CN2CCN(Cc3cccnc3)CC2)cc1 | inhibition (U-251 [2]): inactive; inhibition (Mus musculus [3]): Active; inhibition (Mus musculus [4]): inactive; inhibition (U-251 [5]): Active; inhibition (U-251 [6]): inactive; inhibition (U-251 [7]): inactive
4.5 | O=C(Nc1ccc(C(F)(F)F)cc1)c1ccc(CN2CCOCC2)nc1 | 
2.5 | Ic1ccc(NCc2ccc(CN3CCOCC3)cc2)cc1 | 
0.035 | C[C@H]1CN(Cc2ccc(C(=O)Nc3ccc(C(F)(F)F)cc3)cc2)CCN1Cc1cccnc1 | 
> 10 | O=C(Nc1ccc(C(F)(F)F)cc1)c1ccccc1CN1CCOCC1 | 
0.00097 | O=C(Nc1ccc(C#CC23CC4CC(CC(C4)C2)C3)cc1)c1ccc(CN2CCN(Cc3cccnc3)CC2)cc1 | 
0.0079 | O=C(Nc1ccc(C(F)(F)F)cc1)c1ccc(CN2CCN(Cc3ccncc3)CC2)cc1 | 
> 20 | O=C(Nc1ccccc1I)c1ccc(CN2CCOCC2)cc1 | 
0.12 | CN(CCN(C)Cc1cccnc1)Cc1ccc(C(=O)Nc2ccc(C(F)(F)F)cc2)cc1 | 
13.9 | COc1ccc(NC(=O)c2ccc(CN3CCOCC3)cc2)cc1 | 
> 10 | O=C(Nc1ccc(C(F)(F)F)cc1)c1cccc(CN2CCOCC2)c1 | 
0.00047 | COCCOCc1ccc(CN2CCN(Cc3ccc(C(=O)Nc4ccc(C#CC56CC7CC(CC(C7)C5)C6)cc4)cc3)[C@@H](C)C2)cn1 | inhibition (Mus musculus [12]): Active; Activity (Mus musculus [13]): 92%

Compound | IC50 [1] [µM] | also measured
Nc1ncccc1C(=O)N1CCN(Cc2ccc(C(=O)Nc3ccc(C#Cc4ccccc4)cc3)cc2)CC1 | 0.021 | inhibition (Mus musculus [3]): Active; inhibition (Mus musculus [4]): inactive; TGI (U-251 [8]): Active; Activity (Mus musculus [9]): Non-toxic; inhibition (Mus musculus [10]): Active; Survival (Mus musculus [11]): 50 days
